Assay results: ChEMBL document CHEMBL4513216, “Probing the Open Global Health Chemical Diversity Library for Multistage-Active Starting Points for Next-Generation Antimalarials” (ACS Infect Dis, 2020)

Experiment: Toxicity liver stage against HepG2, at 10uM
Format: cell-based
Design: test concentration 10 uM, cell line HepG2-A16-CD81EGFP
Conditions: human, HepG2-A16-CD81EGFP cells; read-out: INHIBITION
How it was run: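 Uninfected HepG2-A16-CD81EGFP cells, 3 × 10^3 per well, 1536-well, plated on prespotted compound at 10 μM final, parasite-free screening media added to match infected plates; puromycin 10 μM positive, DMSO 0.5% negative; run in parallel with 48 h PbLuc assay at 37 °C, 5% CO2; viability by CellTiter-Glo luminescence, normalized to controls.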

O=C(NC1CCCC1)O[C@H]1COCCN(c2nc3ccccc3o2)C1
cytotoxicity at 10 µM: -3.51%

CCNC(=O)N1CC[C@H]2CC(=O)N(CCN3CCNC3=O)CC[C@H]2C1
cytotoxicity at 10 µM: 2.22%

FC(F)(F)c1ccc2[nH]c([C@H]3CCNC3)nc2c1
cytotoxicity at 10 µM: 2.91%

COc1ccc2cnn(CC(=O)NC3CCCCC3)c(=O)c2c1OC
cytotoxicity at 10 µM: -2.49%

CC(C)CCn1cc(C(=O)NC2CCS(=O)(=O)C2)c2ccccc2c1=O (stereo not given)
cytotoxicity at 10 µM: -3.68%

CSCCC(C)(O)CNS(=O)(=O)Cc1ccc(F)cc1 (stereo not given)
cytotoxicity at 10 µM: -5.95%

Cc1noc(C)c1S(=O)(=O)N1CCC(Oc2cnccn2)CC1
cytotoxicity at 10 µM: 4.95%

O=S(=O)(NCCNc1ccc(-n2cccc2)nn1)c1ccccc1
cytotoxicity at 10 µM: -0.426%

O=S(=O)(Cc1ccccc1)NCCNc1ccc(-n2cccc2)nn1
cytotoxicity at 10 µM: 10.8%

CSc1ccc(C(O)CNS(=O)(=O)C2CC2)cc1 (stereo not given)
cytotoxicity at 10 µM: -0.608%

Cc1sc(CN)nc1-c1ccc(Cl)cc1Cl
cytotoxicity at 10 µM: -1.14%

Cc1ccc(-c2[nH][nH]c(=O)c2CCN)cc1
cytotoxicity at 10 µM: 6.03%

COc1ccc(NC(=O)Cn2cc(-c3ccccc3)ncc2=O)cn1
cytotoxicity at 10 µM: -4.73%

Cc1cnc(N2C(=O)CSC2c2ccc(F)cc2)s1 (stereo not given)
cytotoxicity at 10 µM: -2.92%

Nc1nnc(C2CC(=O)N(c3ccccc3)C2)s1 (stereo not given)
cytotoxicity at 10 µM: 4.23%

NC(=O)c1c(-c2ccc(Cl)cc2Cl)csc1NC(=O)CCC(=O)O
cytotoxicity at 10 µM: 8.32%

CC(C)C(=O)Nc1cc(C(=O)NC2CC(C)(C)NC(C)(C)C2)nn1C
cytotoxicity at 10 µM: -7.04%

CSc1cccc(NC(C)C(=O)Nc2nccs2)c1 (stereo not given)
cytotoxicity at 10 µM: 3.05%

CNc1[nH]nc(N)c1C(=O)Nc1ccc(OC)cc1
cytotoxicity at 10 µM: 14.8%

Cc1ccc(C2CN(C(=O)c3ccn(C)c(=O)c3)CCO2)nc1 (stereo not given)
cytotoxicity at 10 µM: -17%

O=C(c1cccnc1)N1CCCC(c2ncncc2-c2ccncc2)C1 (stereo not given)
cytotoxicity at 10 µM: -23.4%

Cc1ccc(CC(=O)N2CCCC(c3n[nH]c4nccnc34)C2)cc1 (stereo not given)
cytotoxicity at 10 µM: -22.2%

Cc1ccc(S(=O)(=O)N2C[C@@H]3C[C@@H](NC(=O)C(C)(C)C)[C@@H]3C2)cc1
cytotoxicity at 10 µM: -3.81%

CC(C)C(C(=O)O)c1cccc(Cl)c1 (stereo not given)
cytotoxicity at 10 µM: -12.8%

CNS(=O)(=O)c1cc(C(=O)N2CCCCCC2CC(C)C)co1 (stereo not given)
cytotoxicity at 10 µM: 11.2%

O=C(NCC1SCCc2ccccc21)c1cscn1 (stereo not given)
cytotoxicity at 10 µM: -1.88%

Cc1nc(CC(=O)N2c3ccccc3OCC2C)cs1 (stereo not given)
cytotoxicity at 10 µM: -6.53%

CN(Cc1ccc(F)cc1)Cc1cc2c(cc1Br)OCCO2
cytotoxicity at 10 µM: -138%

Cc1ccc(F)c(S(=O)(=O)NCCc2nnc[nH]2)c1
cytotoxicity at 10 µM: 3.16%

Cn1cc(C(=O)NCc2ccc(OC3CCCCC3)nc2)ccc1=O
cytotoxicity at 10 µM: 28.8%

COc1ccc(C2CCCN2C(=O)c2ccc(=O)n(C)c2)cc1OC (stereo not given)
cytotoxicity at 10 µM: 11.3%

CC(c1ncc(C(C)(C)C)o1)N1CCN(Cc2ccncc2)CC1 (stereo not given)
cytotoxicity at 10 µM: -12.3%

CCOC(=O)CCCN1CCCC(C(=O)Nc2ccc(Cl)cn2)C1 (stereo not given)
cytotoxicity at 10 µM: 2.69%

Cc1cnc(CN2CCCC(c3nc4ccccc4n3C(C)C)C2)o1 (stereo not given)
cytotoxicity at 10 µM: -8.14%

Cn1cnc2c1CCN(Cc1nc(-c3ccco3)no1)C2
cytotoxicity at 10 µM: 0.887%

CCn1c(CNC(=O)Nc2nc(C)c(C)o2)nc2ccccc21
cytotoxicity at 10 µM: -5.3%

Cc1noc(CCNS(=O)(=O)N2CCCC2c2ccco2)n1 (stereo not given)
cytotoxicity at 10 µM: -6.43%

COc1cccc2c1N(C(=O)c1ccc(C)nc1)CCC2
cytotoxicity at 10 µM: 1.36%

CNS(=O)(=O)c1ccc(CNC(=O)N(C)C(C)COC)cc1 (stereo not given)
cytotoxicity at 10 µM: -5.12%

CN(CC(=O)N(C)C1CCCCC1)Cc1nc2ccccc2c(=O)[nH]1
cytotoxicity at 10 µM: 2.26%

Cc1ccccc1OCCC(=O)OC(C)C(=O)Nc1sccc1C(N)=O (stereo not given)
cytotoxicity at 10 µM: 19.4%

c1cc2c(cc1C1CCCN1Cc1nnnn1C1CC1)OCCO2 (stereo not given)
cytotoxicity at 10 µM: -25.7%

CC(C)C(=O)N1CC[C@H]2N(C)CC[C@@]2(C(=O)Nc2ccccc2)CC1
cytotoxicity at 10 µM: -107%

CCN1CCO[C@@H]2CN(C(=O)NCc3ccccc3)CC[C@@H]2C1
cytotoxicity at 10 µM: -117%

CN1C(=O)CC(c2ccccc2)C12CCN(c1ncc(F)cn1)CC2 (stereo not given)
cytotoxicity at 10 µM: -108%

COCC(=O)NCc1cc(=O)n2c(n1)CN(Cc1nccs1)CCC2
cytotoxicity at 10 µM: -107%

CS(=O)(=O)NCc1nnc2n1CCN(Cc1cccnc1)C2
cytotoxicity at 10 µM: -70.9%

c1cnc(NCC2Cn3nnc(-c4ccsc4)c3CO2)nc1 (stereo not given)
cytotoxicity at 10 µM: -73.3%

COCCc1noc(CN2CC(Cc3ccccc3)CC2=O)n1 (stereo not given)
cytotoxicity at 10 µM: -7.11%

NC(=O)c1noc(Cn2ncc3ccccc3c2=O)n1
cytotoxicity at 10 µM: -1.26%

O=C(NCCc1csc(-c2cccnc2)n1)c1cnn2c1CCCC2
cytotoxicity at 10 µM: 3.41%

CCc1[nH]c2c(CNc3cncc(C(=O)OC)n3)cc(C)cc2c1C
cytotoxicity at 10 µM: 1.85%

CCn1nc(C(C)C)cc1C(=O)NCC1CCCN(c2ccccn2)C1 (stereo not given)
cytotoxicity at 10 µM: 5.65%

Cc1cc(F)ccc1OC1(C(=O)O)CCN(Cc2nccn2C)CC1
cytotoxicity at 10 µM: 0.334%

CCCOCCN1CCc2[nH]c(-c3ccccc3)nc2C1
cytotoxicity at 10 µM: -124%
